EPA's CvTdb concentration-time database

Experiments:
Mouse [1] = experiment: concentration in plasma after dosing; details: 10 min; dosed: 2-Hydroxy-4-methoxybenzophenone; 250 mg/kg; oral; Male; B6C3F1
Rat [2] = experiment: concentration in plasma after dosing; details: dosed: 2-Hydroxy-4-methoxybenzophenone, 250 mg/kg, oral, Female, F344
Mouse [3] = experiment: concentration in plasma after dosing; details: 2.5 min; dosed: 2-Hydroxy-4-methoxybenzophenone; 250 mg/kg; oral; Female; B6C3F1
Mouse [4] = experiment: concentration in plasma after dosing; details: dosed: 2,4-Dichlorophenoxyacetic acid, 1.0 mg/kg, oral, Male, B6C3F1
Hamster [5] = experiment: concentration in plasma after dosing; details: dosed: 2,4-Dichlorophenoxyacetic acid, 8.0 mg/kg, iv, Male, Syrian Golden
Summary of the method: (§1)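 Data points giving concentration or amount against time came from published in vivo toxicokinetic studies and from two structured collections. PubMed searching, classifier screening and manual review located the studies. Most points were digitised from plot screenshots using WebPlotDigitizer, the rest were copied from tables, and all keep their reported units.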

Hamster [6] = experiment: concentration in plasma after dosing; details: dosed: 2,4-Dichlorophenoxyacetic acid, 8.0 mg/kg, iv, Male, Syrian Golden; remark: listed apart in the source
Summary of the method: as §1

Rat [7] = experiment: concentration in plasma after dosing; details: 0.5 h; dosed: alpha-Thujone; 25 mg/kg; oral; Female; Harlan Sprague Dawley
Rat [8] = experiment: concentration in plasma after dosing; details: 2.5 h; dosed: 76231-76-0; 3.0 mg/kg; iv; Female; F344
Rat [9] = experiment: concentration in plasma after dosing; details: 1.5 h; dosed: alpha-Thujone; 25 mg/kg; oral; Male; Harlan Sprague Dawley
Rat [10] = experiment: concentration in brain after dosing; details: 3 h; dosed: alpha-Thujone; 50 mg/kg; oral; Female; Harlan Sprague Dawley
Rat [11] = experiment: concentration in plasma after dosing; details: 2 min; dosed: alpha-Thujone; 25 mg/kg; oral; Male; Harlan Sprague Dawley
Rat [12] = experiment: concentration in brain after dosing; details: 6 h; dosed: alpha-Thujone; 25 mg/kg; oral; Male; Harlan Sprague Dawley
Rat [13] = experiment: concentration in brain after dosing; details: 2 min; dosed: alpha-Thujone; 50 mg/kg; oral; Female; Harlan Sprague Dawley
Rat [14] = experiment: concentration in brain after dosing; details: 192 h; dosed: Perfluorohexane-1-sulphonic acid – potassium salt; 16 mg/kg; oral; Female; F344
Rat [15] = experiment: concentration in brain after dosing; details: 192 h; dosed: Perfluorohexane-1-sulphonic acid – potassium salt; 16 mg/kg; oral; Female; F344; remark: listed apart in the source
Rat [16] = experiment: concentration in plasma after dosing; details: dosed: Perfluorohexane-1-sulphonic acid – potassium salt, 4 mg/kg, oral, Male, F344
Rat [17] = experiment: concentration in kidney after dosing; details: 192 h; dosed: Perfluorohexane-1-sulphonic acid – potassium salt; 16 mg/kg; oral; Female; F344
Rat [18] = experiment: concentration in plasma after dosing; details: 40 h; dosed: Pyridine; 100 mg/kg; oral; Male; F344
Rat [19] = experiment: concentration in plasma after dosing; details: 2 h; dosed: Pyridine; 25 mg/kg; oral; Female; Harlan Sprague-Dawley
Rat [20] = experiment: concentration in plasma after dosing; details: dosed: Methyleugenol, 37 mg/kg, iv, Male, F344
human = experiment: amount in urine after dosing (mg cumulative excretion); details: dosed: trichloroethylene, inhalation, duration: 8 hr
Summary of the method: as §1

O=C(c1ccccc1)c1ccc(O)cc1O [2,4-Dihydroxybenzophenone]
Details	concentration in plasma [ng/mL]
Mouse [1]	415
Mouse [3]	53.1

Rat [2]
Details	concentration in plasma [ng/mL]
0.25 h	473
4 h	68

O=C(O)COc1ccc(Cl)cc1Cl [2,4-Dichlorophenoxyacetic acid]
Details	concentration in plasma [ng/mL]
Hamster [5], 5 min	55300
Hamster [5], 40 min	3090
Hamster [6], 0.5 h	10700
Hamster [6], 1 h	1700
Hamster [6], 10 min	30200
Mouse [4], 0.25 h	1400
Mouse [4], 0.5 h	1920
Mouse [4], 2 h	531
Mouse [4], 2.5 min	1660
Mouse [4], 3 h	476
Mouse [4], 4 h	200
Mouse [4], 5 min	3440
Mouse [4], 10 h	734
Mouse [4], 10 min	2340

CC(C)[C@]12CC(=O)[C@H](C)[C@H]1C2 [alpha-Thujone]
Details	concentration in brain [ng/g]	concentration in plasma [ng/mL]
Rat [7]	–	305
Rat [8]	–	2.88
Rat [9]	–	130
Rat [10]	858	–
Rat [11]	–	18
Rat [12]	28.2	–
Rat [13]	13.2	–

O=S(=O)([O-])C(F)(F)C(F)(F)C(F)(F)C(F)(F)C(F)(F)C(F)(F)F.[K+] [Perfluorohexane-1-sulphonic acid – potassium salt]
Details	concentration in brain [ng/g]	concentration in kidney [ng/g]
Rat [14]	929	–
Rat [15]	834	–
Rat [17]	–	15300

Rat [16]
Details	concentration in plasma [ng/mL]
3 h	29800
192 h	18200
1200 h	6240

c1ccncc1 [Pyridine]
Details	concentration in plasma [ng/mL]
Rat [18]	20000
Rat [19]	17100

C=CCc1ccc(OC)c(OC)c1 [Methyleugenol]
Rat [20]
Details	concentration in plasma [ng/mL]
0.25 h	8180
1.5 h	878

OCC(Cl)(Cl)Cl [trichloroethanol]
human
Details	amount in urine
7.932 h, 97 ppm	111
7.949 h, 54 ppm	76.3
8.43 h, 97 ppm	104
8.618 h, 54 ppm	55.6
9.257 h, 97 ppm	96.4
23.71 h, 54 ppm	175
23.74 h, 97 ppm	288
24.11 h, 54 ppm	191
24.33 h, 97 ppm	255
24.69 h, 97 ppm	352
47.97 h, 97 ppm	393
47.99 h, 97 ppm	364
48.13 h, 97 ppm	417
49.69 h, 54 ppm	258
49.75 h, 54 ppm	291
71.65 h, 54 ppm	301
71.89 h, 54 ppm	323
72.02 h, 97 ppm	395
72.49 h, 97 ppm	431
72.5 h, 97 ppm	422
95.28 h, 54 ppm	314
95.43 h, 54 ppm	328
95.87 h, 97 ppm	444
95.88 h, 97 ppm	429
96.05 h, 97 ppm	408
119.38 h, 54 ppm	345
119.39 h, 54 ppm	327
119.52 h, 97 ppm	409
119.58 h, 97 ppm	452
119.67 h, 97 ppm	430
142.52 h, 54 ppm	348
142.61 h, 54 ppm	331
143.45 h, 97 ppm	458
143.64 h, 97 ppm	412
143.71 h, 97 ppm	433
166.64 h, 54 ppm	352
167.26 h, 97 ppm	433
167.33 h, 97 ppm	463
167.44 h, 97 ppm	411
191.64 h, 97 ppm	414
191.88 h, 97 ppm	432
192.11 h, 97 ppm	466
